Results on four compounds are retold here after publication PMC8643159 (Drug Design, Development and Therapy, 2021).

Series [1] relates to CYP2C8. The note with it: cited from earlier work.
Series [2] concerns CYP3A4. The following applies: cited from earlier work.
The nature of series [3]: Stability of ripretinib in beagle dog plasma under four conditions. The note with it: room temperature, autosampler, freeze-thaw, frozen storage; 2.5, 100, 750 ng/mL. It is filed as in vitro ADME. In short, it runs like this: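 Dog plasma spiked with test compound at 2.5, 100 and 750 ng/mL, six replicates per level. Stability checked at room temperature, in frozen storage, through freeze-thaw, and as processed extracts in the autosampler. Samples taken with avapritinib IS through 1 mol/L NaOH and ethyl acetate extraction, dried under nitrogen, reconstituted in mobile phase; quantified by UPLC-MS/MS (C18, 0.1% formic acid/acetonitrile gradient).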

Series [4] is classed as in vivo. The note with it: beagle dogs.
The conditions of series [5]: cited from earlier work.
[6] abbreviates: combined with itraconazole vs ripretinib alone.
Where [7] appears, read: combined with voriconazole vs ripretinib alone.
The mark [8] stands for this setting: oral administration of 150 mg of ripretinib.
The mark [9] stands for this setting: single dose of ripretinib 150 mg, patients.

Read-outs that look alike come from different tables or passages of the source.

Consider `CCn1c(=O)c(-c2cc(NC(=O)Nc3ccccc3)c(F)cc2Br)cc2cnc(N)cc21` [DP-5439], for which, in series [1], the “inhibition of CYP2C8” value was “could inhibit”.
Turning to `CCC(C)n1ncn(-c2ccc(N3CCN(c4ccc(OCC5COC(Cn6cncn6)(c6ccc(Cl)cc6Cl)O5)cc4)CC3)cc2)c1=O` (centres unmarked) [Itraconazole], the “inhibition of CYP3A4” value in series [2] is “strong inhibitor”.
In the case of `CCn1c(=O)c(-c2cc(NC(=O)Nc3ccccc3)c(F)cc2Br)cc2cnc(NC)cc21` [Ripretinib], the “inhibition of CYP2C8” value in series [1] is given as “could inhibit”. Moreover, the “stability in plasma under four conditions” value in series [3] is given as “good stability”. In series [4] (setting [6]), the “increase of AUC0→t of ripretinib” value is 36.35% and the “increase of Cmax of ripretinib” value is recorded as 38.35%. In series [4] (setting [7]), the “increase of AUC0→t of ripretinib” value came out at 25.52% and the “increase of Cmax of ripretinib” value turned out to be 27.44%. In series [5] (setting [8]), the “median time to reach Cmax” value is 4 h and the “time to reach a steady state” value is recorded as 14 days. For the same compound, in series [5] (setting [9]), the “mean AUC0-12h” value is 3.773 µg·h/mL, the “mean AUC0-24h” value was 6.634 µg·h/mL and the “mean Cmax” value was 0.502 µg/mL.
Turning to `C[C@@H](c1ncncc1F)[C@](O)(Cn1cncn1)c1ccc(F)cc1F` [voriconazole], in series [2], the “inhibition of CYP3A4” value is listed as “moderate inhibitor”.
